A short description of data set [1]: Cmax in Sprague-Dawley rat brain at 10 mg/kg, ip within 1 hr. The format is ADME, organism-based. Further details: dose 10 mg/kg, route intraperitoneal. The procedure, abridged: (§1)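 Male Sprague-Dawley rats (225-250 g) dosed ip at 10 mg/kg as a 5 mg/ml micro-suspension in 10% Tween 80 in sterile water. Plasma and brain sampled at 0.5, 1, 3 and 6 h, three animals per time point. Quantified by protein precipitation and LC-MS/MS against an internal standard. Brain values corrected for residual blood. PK parameters derived by noncompartmental analysis.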

The target of data set [2] is T1, Muscarinic acetylcholine receptor M5 (Homo sapiens) (UniProt P08912).
T1 sequence (whole entry): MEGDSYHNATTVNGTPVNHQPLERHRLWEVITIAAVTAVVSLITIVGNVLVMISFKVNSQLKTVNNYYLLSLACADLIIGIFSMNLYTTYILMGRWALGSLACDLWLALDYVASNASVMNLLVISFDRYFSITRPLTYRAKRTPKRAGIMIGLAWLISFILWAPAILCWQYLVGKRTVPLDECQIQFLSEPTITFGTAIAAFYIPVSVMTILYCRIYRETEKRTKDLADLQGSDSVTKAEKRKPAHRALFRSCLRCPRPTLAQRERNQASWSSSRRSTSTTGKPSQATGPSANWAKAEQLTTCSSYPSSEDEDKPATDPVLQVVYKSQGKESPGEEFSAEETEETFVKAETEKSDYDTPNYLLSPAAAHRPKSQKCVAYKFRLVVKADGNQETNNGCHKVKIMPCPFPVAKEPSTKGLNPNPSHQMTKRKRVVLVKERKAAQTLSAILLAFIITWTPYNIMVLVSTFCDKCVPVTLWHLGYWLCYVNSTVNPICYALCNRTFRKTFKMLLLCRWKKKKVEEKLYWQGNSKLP
As to the kind of experiment: Activation of human muscarinic M5 receptor expressed in CHO cells coexpressing Gq protein assessed as increase in acetylcholine affinity at 30 uM by [3H]NMS competition binding assay relative to control. The format is cell-based.

Data set [3] concerns the target T2, Muscarinic acetylcholine receptor M1 (Rattus norvegicus) (UniProt P08482).
T2 sequence (whole entry): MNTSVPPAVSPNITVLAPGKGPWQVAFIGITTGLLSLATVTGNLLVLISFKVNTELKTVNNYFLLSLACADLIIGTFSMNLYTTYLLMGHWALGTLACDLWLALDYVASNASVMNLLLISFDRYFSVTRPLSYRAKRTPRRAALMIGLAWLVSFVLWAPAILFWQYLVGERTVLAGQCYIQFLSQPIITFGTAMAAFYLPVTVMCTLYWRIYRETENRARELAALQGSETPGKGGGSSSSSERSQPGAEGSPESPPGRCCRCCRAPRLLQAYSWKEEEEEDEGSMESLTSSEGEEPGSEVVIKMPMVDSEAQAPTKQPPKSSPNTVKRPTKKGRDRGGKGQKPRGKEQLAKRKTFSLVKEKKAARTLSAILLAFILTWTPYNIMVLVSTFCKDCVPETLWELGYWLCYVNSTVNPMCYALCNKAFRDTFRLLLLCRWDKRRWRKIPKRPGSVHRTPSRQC
As to the kind of experiment: Activation of rat muscarinic M1 receptor expressed in CHO cells co-expressing Gq protein assessed as potentiation of acetylcholine-induced intracellular Ca2+ mobilization at 30 uM relative to acetylcholine. The format is functional, cell-based.

The nature of data set [4]: Tmax in Sprague-Dawley rat brain at 10 mg/kg, ip. Set-up: dose 10 mg/kg, route intraperitoneal. The format is ADME, organism-based. The method, boiled down: as §1
The target in data set [5] is T1, Muscarinic acetylcholine receptor M5 (Homo sapiens). As to the kind of experiment: Activation of human muscarinic M5 receptor expressed in CHO cells coexpressing Gq protein assessed as potentiation of acetylcholine-induced intracellular Ca2+ mobilization at 30 uM relative to acetylcholine. The format is functional, cell-based. (In general: A change in cytosolic calcium serves as a functional read-out for many receptors and channels.)

Data set [6] is described as follows: Selectivity ratio of EC50 for rat muscarinic M4 receptor to EC50 for human muscarinic M5 receptor.
For data set [7], the target named is T3, Muscarinic acetylcholine receptor M5 (Homo sapiens, UniProt P08912).
T3 sequence (P08912 whole entry): T1 sequence (whole entry)
As to the kind of experiment: Activation of human muscarinic M5 receptor expressed in CHO cells coexpressing Gq protein assessed as potentiation of acetylcholine-induced intracellular Ca2+ mobilization. The format is functional, cell-based.

In data set [8] the target is Muscarinic acetylcholine receptor M3 (Homo sapiens, UniProt P20309). As to the kind of experiment: Activation of human muscarinic M3 receptor expressed in CHO cells coexpressing Gq protein assessed as potentiation of acetylcholine-induced intracellular Ca2+ mobilization. The format is functional, cell-based. The procedure, abridged:
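Calcium flux assay. Stable CHO lines were seeded at 5 × 10^4 cells/well (M1, M3, M5) or 6 × 10^4 cells/well (Gqi5 M2, M4) and grown overnight at 37 °C, 5% CO2. Cells were loaded 1 h at 37 °C with 2 µM Fluo-4 AM. […] At least three independent determinations, each in duplicate or more.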

Data set [9] in a line: Ratio of AUC (0 to 6 hrs) in Sprague-Dawley rat brain to AUC (0 to 6 hrs) in Sprague-Dawley rat plasma at 10 mg/kg, ip. The format is ADME, organism-based. Further details: dose 10 mg/kg, route intraperitoneal. The method, boiled down: as §1
For data set [10], the target named is T1, Muscarinic acetylcholine receptor M5 (Homo sapiens). The data set can be described thus: Intrinsic activity at human muscarinic M5 receptor expressed in CHO cells coexpressing Gq protein up to 30 uM by calcium mobilization assay in absence of acetylcholine. The format is functional, cell-based.
Data set [11] concerns the target T4, Muscarinic acetylcholine receptor M4 (Rattus norvegicus) (UniProt P08485).
T4 sequence (whole entry): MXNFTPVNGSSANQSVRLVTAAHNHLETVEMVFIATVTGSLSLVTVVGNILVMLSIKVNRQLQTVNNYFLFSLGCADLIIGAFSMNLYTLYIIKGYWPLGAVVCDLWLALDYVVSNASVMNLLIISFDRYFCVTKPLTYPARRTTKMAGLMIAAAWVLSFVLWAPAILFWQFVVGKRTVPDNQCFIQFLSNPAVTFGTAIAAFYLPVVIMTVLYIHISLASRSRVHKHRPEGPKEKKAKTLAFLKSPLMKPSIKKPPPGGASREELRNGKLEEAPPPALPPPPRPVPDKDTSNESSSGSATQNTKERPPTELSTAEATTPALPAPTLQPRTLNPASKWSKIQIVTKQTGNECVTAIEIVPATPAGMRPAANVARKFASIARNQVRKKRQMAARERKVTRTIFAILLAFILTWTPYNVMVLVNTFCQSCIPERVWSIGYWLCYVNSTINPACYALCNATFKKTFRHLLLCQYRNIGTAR
The data set can be described thus: Activation of rat muscarinic M4 receptor expressed in CHO cells coexpressing chimeric Gqi5 protein assessed as potentiation of acetylcholine-induced intracellular Ca2+ mobilization up to 30 uM. The format is functional, cell-based.

Data set [12] is described as follows: Apparent oral volume of distribution in Sprague-Dawley rat plasma at 10 mg/kg, ip. Further details: dose 10 mg/kg. The conditions noted are these: read-out: Vc/F. The format is ADME, organism-based. The procedure, abridged:
as §1

Data set [13] is described as follows: Selectivity ratio of EC50 for rat muscarinic M2 receptor to EC50 for human muscarinic M5 receptor.
Data set [14] in a line: AUC (0 to 6 hrs) in Sprague-Dawley rat brain at 10 mg/kg, ip. Set-up: time < 6 hr, dose 10 mg/kg, route intraperitoneal. The format is ADME, organism-based. The method, boiled down:
as §1

Data set [15] in a line: Tmax in Sprague-Dawley rat plasma at 10 mg/kg, ip. The format is ADME, organism-based. Set-up: dose 10 mg/kg, route intraperitoneal. The procedure, abridged: as §1
A short description of data set [16]: Apparent oral clearance in Sprague-Dawley rat plasma at 10 mg/kg, ip. Further details: dose 10 mg/kg. The format is ADME, organism-based. The method, boiled down: as §1
Data set [17] deals with T5, Muscarinic acetylcholine receptor M1 (Rattus norvegicus, UniProt P08482).
T5 sequence (P08482 whole entry): T2 sequence (whole entry)
As to the kind of experiment: Activation of rat muscarinic M1 receptor expressed in CHO cells co-expressing Gq protein assessed as potentiation of acetylcholine-induced intracellular Ca2+ mobilization. The format is functional, cell-based.

In data set [18] the target is T1, Muscarinic acetylcholine receptor M5 (Homo sapiens). The data set can be described thus: Displacement of [3H]NMS from human muscarinic M5 receptor expressed in CHO cells coexpressing Gq protein up to 30 uM by scintillation counting. The format is cell-based. In general terms: In a radioligand displacement assay an active substance lowers the binding of a labelled ligand.

Calls of active or inactive are those of the source. The rule behind the calls is not given here.

Sequence of Muscarinic acetylcholine receptor M3 (P20309 whole entry): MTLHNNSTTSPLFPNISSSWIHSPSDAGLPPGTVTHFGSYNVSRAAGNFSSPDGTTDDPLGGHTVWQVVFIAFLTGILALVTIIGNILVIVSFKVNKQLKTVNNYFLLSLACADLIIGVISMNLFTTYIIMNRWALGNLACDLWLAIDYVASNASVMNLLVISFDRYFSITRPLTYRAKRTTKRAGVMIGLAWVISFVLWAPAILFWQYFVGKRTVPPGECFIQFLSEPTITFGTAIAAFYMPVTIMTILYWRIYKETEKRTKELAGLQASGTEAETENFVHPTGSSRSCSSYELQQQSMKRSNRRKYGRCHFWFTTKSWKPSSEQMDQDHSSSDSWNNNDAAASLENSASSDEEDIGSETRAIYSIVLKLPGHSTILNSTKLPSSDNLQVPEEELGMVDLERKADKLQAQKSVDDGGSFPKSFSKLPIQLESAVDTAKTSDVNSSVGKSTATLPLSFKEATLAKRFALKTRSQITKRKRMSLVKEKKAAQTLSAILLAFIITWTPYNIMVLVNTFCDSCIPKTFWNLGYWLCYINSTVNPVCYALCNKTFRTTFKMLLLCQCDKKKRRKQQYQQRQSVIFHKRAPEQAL

As for `COc1ccc(CN2C(=O)C(=O)c3cc(OC(F)(F)F)ccc32)cc1`, the highest level in data set [1] (Cmax) was 43.1 ng/mL. Further, in data set [2], the fold change (FC) turned out to be 10. The figures for the %max in data set [3] and in data set [5] were 12.7% and 60.7%, respectively. Moreover, the Tmax (in general, the time at which the peak concentration occurs) came to 30 min in data set [4] and 60 min in data set [15]. The Ratio EC50 in data set [6] and in data set [13] was above 30 each time. Further, the EC50 (usually the concentration that produces a half-maximal response) in data set [7] was 1.16 µM; in data set [8] it was above 30 µM; in data set [17], above 30 µM. Besides, in [9], the “Ratio AUC” value came out at 0.25. The result in data set [10], in [11] and in [18] was inactive. The Vd/F in [12] is 59.6 L/kg. For the same compound, the exposure AUC(0-t) (in general, the area under the concentration-time curve up to a stated or last time point) at 6 h in data set [14] turned out to be 159 ng·h/mL. Further, in data set [16], the apparent clearance CL/F (in general, clearance divided by bioavailability, as obtained after extravascular dosing) stood at 145 mL/min.
